Among the data in ChEMBL document CHEMBL2384924, “Antagonists for the orphan G-protein-coupled receptor GPR55 based on a coumarin scaffold” (J Med Chem, 2013) are Activity, IC50 and Ki values, retold here.

For assay [1], the target named is T1, G-protein coupled receptor 55 (Homo sapiens, UniProt Q9Y2T6). The assay is described as follows: Antagonist activity at human GPR55 transfected in CHO cells assessed as inhibition of LPI-induced beta-arrestin recruitment at 10 uM incubated 60 mins prior to LPI addition by beta-arrestin translocation assay. The arrangement: scale not given: the % may be the effect or the level left. Format: cell-based. In a few lines: (§1)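 CHO cells stably expressing human GPR55 were seeded at 20,000 cells/well for 24 h at 37°C. Compound in PBS/10% DMSO/0.1% BSA was added 60 min before 1 µM LPI. Galacton-Star/Emerald-II/lysis buffer (pH 8) was applied for 60 min at RT, with luminescence read-out. Screening was at 10 µM (% inhibition). IC50 was measured where inhibition exceeded 60%. Three independent experiments in duplicate.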
T1 sequence (Q9Y2T6 whole entry): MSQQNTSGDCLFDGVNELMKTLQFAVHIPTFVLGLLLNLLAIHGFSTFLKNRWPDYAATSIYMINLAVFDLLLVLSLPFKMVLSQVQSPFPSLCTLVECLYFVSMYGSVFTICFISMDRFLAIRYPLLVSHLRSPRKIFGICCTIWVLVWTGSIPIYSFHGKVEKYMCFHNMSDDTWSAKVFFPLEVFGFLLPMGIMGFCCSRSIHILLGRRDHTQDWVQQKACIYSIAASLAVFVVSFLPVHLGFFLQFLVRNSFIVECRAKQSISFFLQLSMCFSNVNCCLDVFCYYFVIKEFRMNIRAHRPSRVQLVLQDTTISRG
On the technique in general: Recruitment of arrestin is a read-out of receptor activation apart from second messengers.

The target in assay [2] is T1, G-protein coupled receptor 55. The assay is described as follows: Antagonist activity at human GPR55 transfected in CHO cells assessed as inhibition of LPI-induced beta-arrestin recruitment incubated 60 mins prior to LPI addition by beta-arrestin translocation assay. The assay is classed as cell-based. A digest of the protocol:
as §1

The target is the same in assay [3]. The assay is described as follows: Agonist activity at human GPR55 transfected in CHO cells at 10 uM after 90 mins by beta-arrestin translocation assay. Format: cell-based. In a few lines:
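CHO cells stably expressing human GPR55 (β-galactosidase fragment complementation) were seeded at 20,000 cells/well in Opti-MEM with 2% FCS for 24 h at 37°C. Compound was diluted in PBS with 10% DMSO and 0.1% BSA, screened at 10 µM and incubated 90 min at 37°C. Galacton-Star/Emerald-II/lysis buffer (1:5:19) was added for 60 min at RT, then luminescence was read. Response is relative to 1 µM LPI (100%).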

In assay [4] the target is T2, N-arachidonyl glycine receptor (Homo sapiens, UniProt Q14330).
T2 sequence (Q14330 whole entry): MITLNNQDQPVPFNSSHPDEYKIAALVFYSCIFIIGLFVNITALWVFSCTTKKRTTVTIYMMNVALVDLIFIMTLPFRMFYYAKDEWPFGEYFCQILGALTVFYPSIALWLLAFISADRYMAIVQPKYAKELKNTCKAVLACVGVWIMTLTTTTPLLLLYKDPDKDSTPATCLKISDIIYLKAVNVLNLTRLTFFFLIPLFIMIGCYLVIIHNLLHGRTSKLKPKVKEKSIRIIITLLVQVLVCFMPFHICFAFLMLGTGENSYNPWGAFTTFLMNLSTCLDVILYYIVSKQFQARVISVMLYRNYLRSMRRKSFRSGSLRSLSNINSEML
The assay is described as follows: Antagonist activity at human GPR18 transfected in CHO cells assessed as delta9-THC-induced beta-arrestin recruitment incubated 60 mins prior to delta9-THC addition by beta-arrestin translocation assay. The assay is classed as cell-based. A digest of the protocol:
(§2)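 CHO cells stably expressing human GPR18 were seeded at 20,000 cells/well for 24 h at 37°C. Compound in PBS/10% DMSO/0.1% BSA was added 60 min before the GPR18 agonist 3 at 10 µM. The supplier's detection reagent was used, and luminescence was read after 60 min at RT. Screening was at 10 µM (% inhibition); IC50 from concentration-inhibition curves. Three independent experiments in duplicate.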

Assay [5] addresses T3, N-arachidonyl glycine receptor (Homo sapiens) (UniProt Q14330).
T3 sequence (whole entry): T2 sequence (Q14330 whole entry)
The assay is described as follows: Antagonist activity at human GPR18 transfected in CHO cells assessed as delta9-THC-induced beta-arrestin recruitment at 10 uM incubated 60 mins prior to delta9-THC addition by beta-arrestin translocation assay. The arrangement: scale not given: the % may be the effect or the level left. Format: cell-based. In a few lines: as §2

Assay [6] has as its target Cannabinoid receptor 1 (Homo sapiens, UniProt P21554). The assay is described as follows: Displacement of [3H]-CP55,940 from human CB1 receptor transfected in CHOK1 cells. Format: cell-based, CHO-K1.
In assay [7] the target is Cannabinoid receptor 2 (Homo sapiens, UniProt P34972). Briefly: Displacement of [3H]-CP55,940 from human CB2 receptor transfected in CHOK1 cells. The assay is classed as cell-based, CHO-K1. In a few lines:
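CHO cells stably expressing human CB2 supplied the membranes, 1 µg protein per vial. Compounds were screened at 10 µM, and full competition curves were run where inhibition was about 50% or more. Three independent experiments in duplicate.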

Calls of active or inactive are those of the source. How the calls were made is not given here. A value given as a limit tells only on which side of the number the result lay.

Sequence of Cannabinoid receptor 1 (P21554 whole entry): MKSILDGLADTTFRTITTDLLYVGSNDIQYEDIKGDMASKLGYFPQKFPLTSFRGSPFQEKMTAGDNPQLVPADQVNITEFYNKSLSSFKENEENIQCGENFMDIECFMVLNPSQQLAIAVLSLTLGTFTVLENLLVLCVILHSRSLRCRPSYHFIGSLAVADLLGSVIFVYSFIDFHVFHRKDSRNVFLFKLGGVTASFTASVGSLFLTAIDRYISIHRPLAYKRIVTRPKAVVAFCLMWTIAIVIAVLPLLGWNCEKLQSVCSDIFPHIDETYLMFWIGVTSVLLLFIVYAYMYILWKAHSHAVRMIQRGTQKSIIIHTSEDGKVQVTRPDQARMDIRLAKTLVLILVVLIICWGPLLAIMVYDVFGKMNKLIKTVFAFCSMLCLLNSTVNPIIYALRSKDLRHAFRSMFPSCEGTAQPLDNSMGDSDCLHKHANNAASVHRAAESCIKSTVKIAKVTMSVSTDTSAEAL
Sequence of Cannabinoid receptor 2 (P34972 whole entry): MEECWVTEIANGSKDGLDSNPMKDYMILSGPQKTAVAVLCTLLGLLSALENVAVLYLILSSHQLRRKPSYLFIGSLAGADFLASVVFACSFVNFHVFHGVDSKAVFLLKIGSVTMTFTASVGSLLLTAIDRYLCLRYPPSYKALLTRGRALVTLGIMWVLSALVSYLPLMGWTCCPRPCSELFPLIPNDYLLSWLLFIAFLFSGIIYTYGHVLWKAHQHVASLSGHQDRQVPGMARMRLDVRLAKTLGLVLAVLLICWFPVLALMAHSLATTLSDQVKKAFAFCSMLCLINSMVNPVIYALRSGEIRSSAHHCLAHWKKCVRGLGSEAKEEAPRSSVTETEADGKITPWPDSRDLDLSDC

As a reminder, the IC50 is the concentration at which inhibition is half-maximal. On to `COc1cccc2cc(Cc3ccccc3)c(=O)oc12`, for which the Activity in assay [1] turned out to be 5%. For the same compound, in assay [2], the IC50 is over 10 µM. Besides, the result in assay [3] was inactive.

Turning to `CCCCCc1cc(O)c2cc(Cc3cccc(C)c3)c(=O)oc2c1`, the Activity in assay [1] was 19%. Moreover, in assay [2], the IC50 is over 10 µM. Also, the outcome in assay [3] was inactive.

Regarding `CCCCCCC(C)(C)c1ccc([C@@H]2C[C@H](O)CC[C@H]2CCCO)c(O)c1` [CP-55940], in assay [4], the IC50 turned out to be 5.99 µM.

Regarding `CCCCCc1cc(OC)c2cc(Cc3cccc(C)c3)c(=O)oc2c1`, the Activity in assay [1] stood at 27%. In assay [2], the IC50 was over 10 µM. Also, the result in assay [3] was inactive.

Consider `Cc1ccc(Cc2cc3c(O)cc(C)cc3oc2=O)cc1`, for which the Activity in assay [1] was determined as 42%. Besides, the IC50 in assay [2] was over 10 µM. Further, the result in assay [3] was inactive.

Regarding `Cc1cc(O)c2cc(Cc3ccccc3C)c(=O)oc2c1`, in assay [1], the Activity came out at 45%. In assay [2], the IC50 was over 10 µM. In assay [3], the result was inactive.

Take `O=c1oc2ccc(I)cc2cc1Cc1ccccc1`: the Activity in assay [1] stood at 46%. Also, the IC50 in assay [2] is over 10 µM. In assay [3], the result was inactive.

As to `Cc1cc2cc(Cl)cc(Br)c2oc1=O`, the Activity in assay [1] was found to be 45%. Further, the IC50 in assay [2] is over 10 µM. The result in assay [3] was inactive.

On to `O=c1oc2ccccc2cc1Cc1ccccc1`, for which the Activity in assay [1] was 28%. Also, in assay [2], the IC50 was over 10 µM. For the same compound, in assay [3], the outcome was inactive.

For the compound `CCCCCc1cc(O)c2cc(Cc3ccccc3C)c(=O)oc2c1`, the Activity worked out at 19% in assay [1] and 10% in assay [5]. Besides, the IC50 in assay [4] and in assay [2] was over 10 µM in each case. Further, in assay [3], the outcome was inactive.

With `COc1ccc2cc(C)c(=O)oc2c1`, the Activity in assay [1] was 25%. Moreover, the IC50 in assay [2] was over 10 µM. The outcome in assay [3] was inactive.

The Ki is the equilibrium dissociation constant of an inhibitor or competing ligand from its target. Consider `COc1ccccc1Cc1cc2c(C)c(OC)c(C)c(C)c2oc1=O`, for which the values for the Ki in assay [6] and in assay [7] were 3.66 µM and 338 nM, respectively. The values for the IC50 in assay [4] and in assay [2] were over 10 µM and 0.981 µM, respectively. In assay [3], the result was inactive. The Activity in assay [5] is 27%.

Consider `O=c1oc2cccc(O)c2cc1Cc1ccccc1`, for which the Activity in assay [1] was determined as 6%. In addition, the IC50 in assay [2] was over 10 µM. For the same compound, in assay [3], the result was inactive.

For the compound `COc1ccc(Br)c2oc(=O)c(Cc3ccccc3)cc12`, in assay [1], the Activity was 2%. For the same compound, in assay [2], the IC50 is over 10 µM. For the same compound, in assay [3], the outcome was inactive.

As to `CCCCCc1cc(OC)c2cc(Cc3ccc(F)cc3)c(=O)oc2c1`, in assay [1], the Activity was 57%. The IC50 in assay [2] came to 10 µM. Also, the outcome in assay [3] was inactive.

Take `CCCCCCC(C)(C)c1cc(OC)c2cc(Cc3ccccc3OC)c(=O)oc2c1`: the Activity in assay [1] came to 25%; in assay [5], 26%. Besides, the IC50 in assay [4] and in assay [2] was over 10 µM each time. In assay [3], the result was inactive.

In the case of `COc1ccc2oc(=O)c(Cc3ccccc3)cc2c1`, in assay [1], the Activity amounted to 54%. Moreover, in assay [2], the IC50 stood at 10 µM. For the same compound, the outcome in assay [3] was inactive.

Turning to `COc1ccc2cc(Cc3ccccc3)c(=O)oc2c1`, the Activity in assay [1] was 53%. Besides, in assay [2], the IC50 was 10 µM. Also, the result in assay [3] was inactive.

Turning to `CCCCCc1cc(O)c2cc(Cc3ccccc3O)c(=O)oc2c1`, in assay [1], the Activity turned out to be 37%. Moreover, the IC50 in assay [2] is over 10 µM. In addition, the outcome in assay [3] was inactive.

Take `CCCCCc1cc(OC)c2cc(Cc3ccccc3)c(=O)oc2c1`: the Activity in assay [1] was 36%. Also, in assay [2], the IC50 is over 10 µM. Also, the outcome in assay [3] was inactive.

As for `COc1ccc2oc(=O)c(C)cc2c1`, in assay [1], the Activity was determined as 13%. Moreover, in assay [2], the IC50 was over 10 µM. For the same compound, in assay [3], the result was inactive.

For the compound `CCCCCc1cc(OC)c2cc(Cc3cccc(Cl)c3)c(=O)oc2c1`, in assay [1], the Activity was found to be 36%. In addition, the IC50 in assay [2] is over 10 µM. Moreover, the result in assay [3] was inactive.

`CCCCCc1cc(OC)c2cc(Cc3cc(C)c(OC)c(C)c3)c(=O)oc2c1`: the Activity in assay [1] came to 44%. Moreover, the IC50 in assay [2] was over 10 µM. In addition, the outcome in assay [3] was inactive.

As to `CCCCC1(c2cc(OC)c3cc(Cc4ccccc4OC)c(=O)oc3c2)CCCC1`, the results for the Activity in assay [1] and in assay [5] were 30% and 25%, respectively. For the same compound, the IC50 in assay [4] and in assay [2] was over 10 µM in each case. Also, the outcome in assay [3] was inactive.

Consider `CCCCCc1cc(O)c2cc(Cc3ccccc3)c(=O)oc2c1`, for which the Activity in assay [1] is 0%. Besides, the IC50 in assay [2] was over 10 µM. In addition, the outcome in assay [3] was inactive.

Consider `CCCCCc1cc(OC)c2cc(Cc3ccccc3Cl)c(=O)oc2c1`, for which the IC50 was over 10 µM in assay [4] and 9 µM in assay [2]. In addition, the result in assay [3] was inactive. Also, in assay [5], the Activity is 25%.

Regarding `COc1cccc2cc(C)c(=O)oc12`, the Activity in assay [1] stood at 7%. Further, the IC50 in assay [2] was over 10 µM. Moreover, the outcome in assay [3] was inactive.

Take `COc1cccc(Cc2cc3c(OC)cccc3oc2=O)c1`: the Activity in assay [1] turned out to be 54%. Also, the IC50 in assay [2] amounted to 10 µM. The result in assay [3] was inactive.

`Cc1cc2c(ccc3ccccc32)oc1=O`: in assay [1], the Activity worked out at 28%. Also, the IC50 in assay [2] was over 10 µM. For the same compound, the outcome in assay [3] was inactive.

As for `COc1cccc(Cc2cc3c(OC)cc(CBr)cc3oc2=O)c1`, the Activity in assay [1] was 18%. Also, the IC50 in assay [2] was over 10 µM. Moreover, the outcome in assay [3] was inactive.

On to `COc1cc(Br)cc2cc(C)c(=O)oc12`, for which the Activity in assay [1] is 16%. Also, the IC50 in assay [2] was over 10 µM. Moreover, the result in assay [3] was inactive.

As for `O=c1oc2ccc3ccccc3c2cc1Cc1ccccc1`, the IC50 in assay [2] came out at 2.81 µM. In addition, the result in assay [3] was inactive.

`CCCCCc1cc(O)c2cc(Cc3cccc(Cl)c3)c(=O)oc2c1`: the Activity in assay [1] was 30%. For the same compound, the IC50 in assay [2] was over 10 µM. The outcome in assay [3] was inactive.

As to `COc1cccc(Cc2cc3c(OC)cc(CO)cc3oc2=O)c1`, in assay [1], the Activity came out at 13%. The IC50 in assay [2] was over 10 µM. Besides, in assay [3], the outcome was inactive.

For the compound `COc1c(C)c(C)c2oc(=O)c(Cc3ccccc3C)cc2c1C`, the Ki was determined as 7.86 µM in assay [6] and 660 nM in assay [7]. Also, the IC50 in assay [4] is over 10 µM; in assay [2], 7.69 µM. Besides, the result in assay [3] was inactive. The Activity in assay [5] is 33%.

With `Cc1cc2cc(I)ccc2oc1=O`, the Activity in assay [1] turned out to be 40%. The IC50 in assay [2] is over 10 µM. The result in assay [3] was inactive.

As for `CCCCCCC(C)(C)c1cc(OC)c2cc(Cc3ccccc3)c(=O)oc2c1`, the Activity is 51% in assay [1] and 31% in assay [5]. Moreover, the IC50 was over 10 µM in assay [4] and 10 µM in assay [2]. Besides, the outcome in assay [3] was inactive.

Turning to `COc1cccc2oc(=O)c(Cc3ccccc3)cc12`, the Activity in assay [1] is 43%. The IC50 in assay [2] is over 10 µM. In addition, the result in assay [3] was inactive.

Take `CCCCCc1cc(O)c2cc(Cc3ccccc3Cl)c(=O)oc2c1`: the Activity in assay [1] and in assay [5] was 0% throughout. Further, the IC50 in assay [4] and in assay [2] was over 10 µM throughout. The result in assay [3] was inactive.
